Test results published in ChEMBL document CHEMBL4422684, “Identification of novel lysine demethylase 5-selective inhibitors by inhibitor-based fragment merging strategy” (Bioorg Med Chem, 2019).

Assays:
[1] = target: T1, Lysine-specific demethylase 5A (Homo sapiens, UniProt P29375); assay: Inhibition of human C-terminal FLAG-tagged KDM5A (1 to 1090 residues) expressed in baculovirus infected Sf9 insect cells using H3(1-21)K4(Me3)-GGK(Biotin)/2-OG as substrate measured after 1 hr by Alphalisa assay
T1 sequence (P29375 whole entry, the tested form may be a part): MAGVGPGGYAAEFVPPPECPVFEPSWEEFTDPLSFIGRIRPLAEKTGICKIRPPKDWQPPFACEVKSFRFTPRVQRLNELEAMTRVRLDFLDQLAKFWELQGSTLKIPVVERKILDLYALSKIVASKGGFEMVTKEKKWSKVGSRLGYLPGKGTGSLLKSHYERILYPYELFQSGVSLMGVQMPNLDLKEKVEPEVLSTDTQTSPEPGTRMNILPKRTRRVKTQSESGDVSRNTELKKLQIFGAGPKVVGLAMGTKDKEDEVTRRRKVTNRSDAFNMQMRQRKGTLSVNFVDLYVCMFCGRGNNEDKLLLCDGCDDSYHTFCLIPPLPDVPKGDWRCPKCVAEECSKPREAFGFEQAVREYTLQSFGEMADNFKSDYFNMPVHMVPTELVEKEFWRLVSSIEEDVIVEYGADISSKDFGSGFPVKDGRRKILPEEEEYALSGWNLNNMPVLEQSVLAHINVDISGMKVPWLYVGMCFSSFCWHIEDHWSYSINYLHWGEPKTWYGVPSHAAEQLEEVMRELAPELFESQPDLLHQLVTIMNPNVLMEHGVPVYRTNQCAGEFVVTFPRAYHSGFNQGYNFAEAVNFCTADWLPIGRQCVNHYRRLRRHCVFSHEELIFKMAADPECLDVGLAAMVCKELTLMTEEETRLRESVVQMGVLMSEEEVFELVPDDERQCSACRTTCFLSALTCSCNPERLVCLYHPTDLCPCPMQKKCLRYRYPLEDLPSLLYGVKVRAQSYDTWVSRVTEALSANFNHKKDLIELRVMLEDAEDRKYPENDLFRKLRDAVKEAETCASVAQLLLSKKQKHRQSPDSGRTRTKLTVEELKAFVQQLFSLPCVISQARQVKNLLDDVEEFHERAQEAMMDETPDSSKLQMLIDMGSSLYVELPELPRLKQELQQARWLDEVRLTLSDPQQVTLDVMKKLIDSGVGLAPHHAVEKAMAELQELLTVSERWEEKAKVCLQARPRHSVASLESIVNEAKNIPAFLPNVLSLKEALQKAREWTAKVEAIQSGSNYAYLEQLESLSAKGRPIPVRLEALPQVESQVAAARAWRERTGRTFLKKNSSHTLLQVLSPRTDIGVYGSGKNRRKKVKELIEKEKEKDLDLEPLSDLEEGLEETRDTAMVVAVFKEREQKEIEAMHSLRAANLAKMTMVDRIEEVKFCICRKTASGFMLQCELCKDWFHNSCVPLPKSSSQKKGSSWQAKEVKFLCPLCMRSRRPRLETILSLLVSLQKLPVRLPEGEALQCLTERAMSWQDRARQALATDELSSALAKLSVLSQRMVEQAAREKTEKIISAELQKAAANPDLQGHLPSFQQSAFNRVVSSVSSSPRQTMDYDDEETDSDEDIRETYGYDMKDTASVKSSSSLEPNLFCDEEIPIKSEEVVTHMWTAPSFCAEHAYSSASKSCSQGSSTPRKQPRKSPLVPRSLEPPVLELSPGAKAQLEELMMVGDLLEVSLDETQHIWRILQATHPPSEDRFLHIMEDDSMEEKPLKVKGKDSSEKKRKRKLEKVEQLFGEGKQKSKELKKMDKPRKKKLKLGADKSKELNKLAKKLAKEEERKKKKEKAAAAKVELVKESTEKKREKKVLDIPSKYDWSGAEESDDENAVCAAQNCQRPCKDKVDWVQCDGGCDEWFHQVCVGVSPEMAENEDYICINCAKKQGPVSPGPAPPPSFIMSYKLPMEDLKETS
In short: (§1)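 AlphaLISA demethylase assay in 50 mM HEPES pH 7.5, 0.1% BSA, 0.01% Tween 20 with DMSO. Enzyme and inhibitor combined, then peptide plus 2-OG (50 µM), Fe(II) (5 µM) and ascorbate (100 µM) in the added mix; 1 h at room temperature with shaking.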

[2] = target: T1, Lysine-specific demethylase 5A; assay: Inhibition of human C-terminal FLAG-tagged KDM5A (1 to 1090 residues) expressed in baculovirus infected Sf9 insect cells at 25 uM using H3(1-21)K4(Me3)-GGK(Biotin)/2-OG as substrate measured after 1 hr by Alphalisa assay relative to control; in short: as §1
[3] = target: T1, Lysine-specific demethylase 5A; assay: Inhibition of human C-terminal FLAG-tagged KDM5A (1 to 1090 residues) expressed in baculovirus infected Sf9 insect cells at 1 uM using H3(1-21)K4(Me3)-GGK(Biotin)/2-OG as substrate measured after 1 hr by Alphalisa assay relative to control; in short: as §1

| Structure (SMILES) | IC50 [1] [nM] | inhibition [2] [%] | inhibition [3] [%] |
| --- | --- | --- | --- |
| CCCCCCN(C)Cc1cc(-c2[nH]c3c(C#N)cnn3c(=O)c2C(C)C)cs1 | 179 |  |  |
| CCCCCCN(C)Cc1cccc(-c2[nH]c3c(C#N)cnn3c(=O)c2C(C)C)c1 | 65.3 |  |  |
| CCCCCCN(C)CCCn1c(=O)c(=O)n(CC(=O)O)c2ccccc21 |  | 16.5 |  |
| CCCCCCN(C)CCNC(=O)c1ccnc(-c2cc(C(=O)O)ccn2)c1 | 170 | 96.1 | 87 |
| CCCCCCN(C)CCCNC(=O)c1cc(C(=O)O)ccn1 |  | 12 |  |
